Results: ChEMBL document CHEMBL1159064 (J Med Chem, 2010)
Calls of active or inactive are those of the source. The rule behind the calls is not given here.

Columns and labels:
[1] = target: T1, 5-hydroxytryptamine receptor 1A (Homo sapiens, UniProt P08908); experiment: Displacement of [3H]8-OH-DPAT from 5HT1A receptor expressed in CHO cells by liquid scintillation counting; assay type: cell-based
T1 sequence (P08908 whole entry): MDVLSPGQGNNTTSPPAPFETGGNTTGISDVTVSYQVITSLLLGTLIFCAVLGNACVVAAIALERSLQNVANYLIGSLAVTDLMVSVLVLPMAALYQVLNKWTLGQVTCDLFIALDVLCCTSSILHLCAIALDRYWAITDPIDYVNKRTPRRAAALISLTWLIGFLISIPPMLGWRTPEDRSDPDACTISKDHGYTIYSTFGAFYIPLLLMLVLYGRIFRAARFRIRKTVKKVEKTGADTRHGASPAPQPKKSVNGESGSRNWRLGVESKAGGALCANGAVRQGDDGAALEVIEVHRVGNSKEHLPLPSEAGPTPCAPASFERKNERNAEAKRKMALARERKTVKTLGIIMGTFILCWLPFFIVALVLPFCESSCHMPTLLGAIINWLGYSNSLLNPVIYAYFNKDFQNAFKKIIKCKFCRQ
Outline: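 Binding buffer 50 mM Tris, 4 mM MgCl2, pH 7.4. Nonspecific binding defined with 10 μM of a selective 5-HT1A antagonist. GF/B filtration with cold Tris/EDTA wash, scintillation counting. IC50/Ki by sigmoidal nonlinear regression. Mean of 5-6 experiments.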

D(1A) dopamine receptor = D(1A) dopamine receptor (Homo sapiens, UniProt P21728); experiment: Displacement of [3H]SCH23390 from dopamine D1 receptor expressed in HEK293 cells by liquid scintillation counting; assay type: cell-based
Chain of D(1A) dopamine receptor (P21728 whole entry): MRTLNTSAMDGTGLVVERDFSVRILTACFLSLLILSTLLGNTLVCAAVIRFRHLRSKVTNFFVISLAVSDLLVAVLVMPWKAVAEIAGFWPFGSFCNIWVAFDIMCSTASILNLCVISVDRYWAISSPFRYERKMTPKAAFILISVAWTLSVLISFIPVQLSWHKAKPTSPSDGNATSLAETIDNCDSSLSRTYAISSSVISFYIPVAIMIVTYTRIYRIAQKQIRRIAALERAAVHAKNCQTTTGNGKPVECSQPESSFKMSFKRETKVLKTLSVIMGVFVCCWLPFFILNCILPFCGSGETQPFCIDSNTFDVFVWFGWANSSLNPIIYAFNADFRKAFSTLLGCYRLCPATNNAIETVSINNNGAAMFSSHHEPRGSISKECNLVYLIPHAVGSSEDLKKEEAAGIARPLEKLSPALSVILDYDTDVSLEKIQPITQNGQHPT
Outline: (§1)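 Membranes from stably transfected HEK293 cells (15 μg/tube) expressing D1 (radioligand [3H]SCH23390) or D2 (radioligand [3H]spiperone), 0.7 nM radioligand, compound 1 nM–100 μM, duplicate tubes, 50 min at 30 °C. Buffer 50 mM Tris, 4 mM MgCl2, pH 7.4. Nonspecific binding with 10 μM SCH23390 (D1) or spiperone (D2). GF/B filtration, scintillation counting. Ki by sigmoidal nonlinear regression.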

D(2) dopamine receptor = D(2) dopamine receptor (Homo sapiens, UniProt P14416); experiment: Displacement of [3H]spiperone from dopamine D2 receptor expressed in HEK293 cells by liquid scintillation counting; assay type: cell-based; outline: as §1
Chain of D(2) dopamine receptor (P14416 whole entry): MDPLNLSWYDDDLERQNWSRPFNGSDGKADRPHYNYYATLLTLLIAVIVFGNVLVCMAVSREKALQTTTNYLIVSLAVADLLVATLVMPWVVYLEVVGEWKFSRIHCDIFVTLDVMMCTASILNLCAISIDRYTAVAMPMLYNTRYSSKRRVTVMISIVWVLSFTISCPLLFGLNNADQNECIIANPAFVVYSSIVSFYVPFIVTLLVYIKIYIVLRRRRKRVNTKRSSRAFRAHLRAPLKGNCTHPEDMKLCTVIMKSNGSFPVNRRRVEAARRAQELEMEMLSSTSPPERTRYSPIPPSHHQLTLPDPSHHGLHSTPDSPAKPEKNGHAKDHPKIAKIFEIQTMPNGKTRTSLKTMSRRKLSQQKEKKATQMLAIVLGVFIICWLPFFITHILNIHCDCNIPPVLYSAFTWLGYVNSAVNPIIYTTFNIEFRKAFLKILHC

[2] = target: T2, 5-hydroxytryptamine receptor 1A (Homo sapiens) (UniProt P08908); experiment: Agonist activity at 5HT1A receptor expressed in CHO cells assessed as stimulation of [35S]GTPgamma binding relative to control; assay type: functional, cell-based
T2 sequence (whole entry): T1 sequence (P08908 whole entry)

[3] = target: T1, 5-hydroxytryptamine receptor 1A; experiment: Agonist activity at 5HT1A receptor expressed in CHO cells assessed as stimulation of [35S]GTPgamma binding; assay type: functional, cell-based
[4] = target: T2, 5-hydroxytryptamine receptor 1A (Homo sapiens); experiment: Antagonist activity at 5HT1A receptor expressed in CHO cells assessed as inhibition of 5-HT-stimulated [35S]GTPgamma binding relative to control; assay type: functional, cell-based
[5] = target: T1, 5-hydroxytryptamine receptor 1A; experiment: […] activity at 5HT1A receptor expressed in CHO cells assessed as inhibition of 5-HT-stimulated [35S]GTPgamma binding; assay type: functional, cell-based
Rattus norvegicus [6] = experiment: Anxiolytic effect in Sprague-Dawley rat assessed as increase in number of entries at open arm at 3 mg/kg, ip pretreated for 1 hr by elevated plus maze test; assay type: functional, organism-based; parameters: dose 3 mg/kg
Outline: (§2)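 Male rats, 250-300 g, given saline or test compound ip (1.0 or 3.0 mg/kg) 1 h before the maze. Two open and two closed arms (40 cm walls), 50 × 10 cm arms, raised 50 cm. Rat placed on centre facing a closed arm and allowed 5 min to explore. Video tracking recorded open-arm entries and time. Mean ± SE, n = 7-9; comparison to the saline group.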

Rattus norvegicus [7] = experiment: Anxiolytic effect in Sprague-Dawley rat assessed as increase in time spent at open arm at 3 mg/kg, ip pretreated for 1 hr by elevated plus maze test; assay type: functional, organism-based; parameters: dose 3 mg/kg; outline: as §2
Rattus norvegicus [8] = experiment: Anxiolytic effect in Sprague-Dawley rat assessed as increase in number of entries at open arm at 1 mg/kg, ip pretreated for 1 hr by elevated plus maze test; assay type: functional, organism-based; parameters: dose 1 mg/kg; outline: as §2
Rattus norvegicus [9] = experiment: Anxiolytic effect in Sprague-Dawley rat assessed as increase in time spent at open arm at 1 mg/kg, ip pretreated for 1 hr by elevated plus maze test; assay type: functional, organism-based; parameters: dose 1 mg/kg; outline: as §2
Rattus norvegicus [10] = experiment: Increase in ventral tegmental area dopaminergic neuron bursting level in D2-like receptor antagonist raclopride-pretreated Sprague-Dawley rat at 1 mg/kg, iv relative to untreated control; assay type: functional, organism-based; parameters: dose 1 mg/kg
Rattus norvegicus [11] = experiment: Increase in ventral tegmental area dopaminergic neuron firing rate in D2-like receptor antagonist raclopride-pretreated Sprague-Dawley rat at 1 mg/kg, iv in presence of 5HT1A receptor antagonist WAY-100635 administered post compound dose; assay type: functional, organism-based; parameters: dose 1 mg/kg
Rattus norvegicus [12] = experiment: Increase in ventral tegmental area dopaminergic neuron bursting level in D2-like receptor antagonist raclopride-pretreated Sprague-Dawley rat at 1 mg/kg, iv in presence of 5HT1A receptor antagonist WAY-100635 administered post compound dose; assay type: functional, organism-based; parameters: dose 1 mg/kg
Rattus norvegicus [13] = experiment: Increase in ventral tegmental area dopaminergic neuron firing rate in D2-like receptor antagonist raclopride-pretreated Sprague-Dawley rat at 1 mg/kg, iv in pretreated with 5HT1A receptor antagonist WAY-100635; assay type: functional, organism-based; parameters: dose 1 mg/kg
Rattus norvegicus [14] = experiment: Increase in ventral tegmental area dopaminergic neuron bursting level in D2-like receptor antagonist raclopride-pretreated Sprague-Dawley rat at 1 mg/kg, iv in pretreated with 5HT1A receptor antagonist WAY-100635; assay type: functional, organism-based; parameters: dose 1 mg/kg

| SMILES | Ki ([1]; read-out: Ki) [nM] | Ki (D(1A) dopamine receptor) [nM] | Ki (D(2) dopamine receptor) [nM] | other results |
| --- | --- | --- | --- | --- |
| C[C@H]1Cc2ccc3c(c2O1)-c1cccc2c1[C@@H](C3)N(C)CC2 (relative stereo) | 45.3 | > 10000 | > 10000 | Emax [2]: inactive; EC50 ([3]; cho): Not Active; Imax [4]: 100%; IC50 ([5]; read-out: IC50): 18 nM; Activity (Rattus norvegicus [6]): inactive; Activity (Rattus norvegicus [7]): inactive; Activity (Rattus norvegicus [8]): inactive; Activity (Rattus norvegicus [9]): inactive |
| Cc1cc2ccc3c(c2o1)-c1cccc2c1[C@@H](C3)N(C)CC2 | 29 | > 10000 | > 10000 |  |
| CC#CCOc1cccc2c1-c1cccc3c1[C@@H](C2)N(CCC)CC3 | 125 | > 10000 | > 10000 |  |
| C=C(C)Cc1ccc2c(c1O)-c1cccc3c1[C@@H](C2)N(CCC)CC3 |  | > 10000 | > 10000 | Ki ([1]; cho): Not Active |
| C#CCOc1cccc2c1-c1cccc3c1[C@@H](C2)N(C)CC3 | 14 | > 10000 | > 10000 | Emax [2]: 73%; EC50 ([3]; read-out: EC50): 180 nM |
| CC1Cc2ccc3c(c2O1)-c1cc(O)cc2c1[C@@H](C3)N(C)CC2 (mixture of isomers) | 12 |  |  |  |
| CCCN1CCc2cccc3c2[C@H]1Cc1ccc2c(C)c(C)oc2c1-3 | 510 | > 10000 | > 10000 |  |
| C=CC(C)c1ccc(O)c2c1C[C@@H]1c3c(cccc3-2)CCN1CCC (mixture of isomers) | 626 |  |  |  |
| C=CC(C)Oc1cccc2c1-c1cccc3c1[C@@H](C2)N(CCC)CC3 (mixture of isomers) | > 10000 |  |  |  |
| C=CCOc1cccc2c1-c1cccc3c1[C@@H](C2)N(CCC)CC3 | 279 | > 10000 | > 10000 |  |
| C=C(C)COc1cccc2c1-c1cccc3c1[C@@H](C2)N(CCC)CC3 | 373 | > 10000 | > 10000 |  |
| CCCN1CCc2cccc3c2[C@H]1Cc1c(CC=C(C)C)ccc(O)c1-3 |  | > 10000 | > 10000 | Ki ([1]; cho): Not Active |
| C=CCc1ccc2c(c1O)-c1cccc3c1[C@@H](C2)N(CCC)CC3 | 793 | > 10000 | > 10000 |  |
| CCCN1CCc2cccc3c2[C@H]1Cc1ccc2c(c1-3)OC(C)C2C (mixture of isomers) | 90 |  |  |  |
| CCCN1CCc2cccc3c2[C@H]1Cc1ccc2c(c1-3)OC(C)(C)C2 | 630 | > 10000 | > 10000 |  |
| CC1Cc2ccc3c(c2O1)-c1cccc2c1[C@@H](C3)N(C)CC2 (mixture of isomers) | 6.7 | > 10000 | > 10000 | Emax [2]: inactive; EC50 ([3]; cho): Not Active; Imax [4]: 100%; IC50 ([5]; read-out: IC50): 323 nM |

| SMILES | Ki ([1]; read-out: Ki) [nM] | Ki (D(1A) dopamine receptor) [nM] | Ki (D(2) dopamine receptor) [nM] | other results |
| --- | --- | --- | --- | --- |
| C=CC(C)c1ccc2c(c1O)-c1cccc3c1[C@@H](C2)N(CCC)CC3 (mixture of isomers) | > 10000 |  |  |  |
| CCCN1CCc2cccc3c2[C@H]1Cc1ccc2cc(C)oc2c1-3 | 320 | > 10000 | > 10000 |  |
| C=CCOc1cccc2c1-c1cc(OC)cc3c1[C@@H](C2)N(C)CC3 | 66 | > 10000 | > 10000 |  |
| C=CCOc1cccc2c1-c1cccc3c1[C@@H](C2)N(C)CC3 | 12 | > 10000 | > 10000 | Emax [2]: 61%; EC50 ([3]; read-out: EC50): 56 nM; Imax [4]: 100%; IC50 ([5]; read-out: IC50): 323 nM |
| CCCN1CCc2cccc3c2[C@H]1Cc1ccc2c(c1-3)OC(C)C2 (mixture of isomers) | 340 |  |  |  |
| COc1cc2c3c(c1)-c1c(O)cccc1C[C@H]3N(C)CC2 | 258 | 46 | 235 |  |
| C=CCc1ccc2c(c1O)-c1cc(OC)cc3c1[C@@H](C2)N(C)CC3 | 144 | > 10000 | > 10000 |  |
| C#CCOc1cccc2c1-c1cccc3c1[C@@H](C2)N(CCC)CC3 | 55 | > 10000 | > 10000 |  |
| CN1CCc2cccc3c2[C@H]1Cc1cccc(O)c1-3 | 49 | 61 | 208 |  |
| C[C@@H]1Cc2ccc3c(c2O1)-c1cccc2c1[C@@H](C3)N(C)CC2 (relative stereo) | 3.1 | > 10000 | > 10000 | Emax [2]: 127%; EC50 ([3]; read-out: EC50): 86 nM; Imax [4]: inactive; IC50 ([5]; cho): Not Active; Activity (Rattus norvegicus [10]): Active; Activity (Rattus norvegicus [11]): inactive; Activity (Rattus norvegicus [12]): inactive; Activity (Rattus norvegicus [13]): inactive; Activity (Rattus norvegicus [14]): inactive; Activity (Rattus norvegicus [6]): Active; Activity (Rattus norvegicus [7]): Active |
| CCCN1CCc2cccc3c2[C@H]1Cc1cccc(O)c1-3 | 45 | > 10000 |  |  |
| CCCN1CCc2cccc3c2[C@H]1Cc1cccc(OCC=C(C)C)c1-3 | 149 | > 10000 | > 10000 |  |
| NCCc1c[nH]c2ccc(O)cc12 [SEROTONIN] |  |  |  | Imax [4]: inactive; IC50 ([5]; cho): Not Active |
| C=CCc1ccc2c(c1O)-c1cccc3c1[C@@H](C2)N(C)CC3 | 135 | > 10000 | > 10000 |  |
| C/C=C/COc1cccc2c1-c1cccc3c1[C@@H](C2)N(CCC)CC3 | 11 |  |  |  |
